Assay [1] relates to J774. Description: Selectivity index, ratio of IC50 for COX-1 to IC50 for COX-2 in mouse J774 cells. Type of assay: cell-based. The essentials:
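J774 macrophages stimulated 24 h with E. coli LPS (10 µg/mL) to induce COX-2, with or without compound (0.01–10 µM); supernatant PGE2 by RIA. Triplicate wells, three experiments, percent inhibition versus control, IC50 by sigmoidal fit; selectivity as COX-1/COX-2 IC50 ratio.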

For assay [2], the target named is T1, Prostaglandin G/H synthase 1 (Mus musculus, UniProt P22437).
T1 sequence (P22437 whole entry): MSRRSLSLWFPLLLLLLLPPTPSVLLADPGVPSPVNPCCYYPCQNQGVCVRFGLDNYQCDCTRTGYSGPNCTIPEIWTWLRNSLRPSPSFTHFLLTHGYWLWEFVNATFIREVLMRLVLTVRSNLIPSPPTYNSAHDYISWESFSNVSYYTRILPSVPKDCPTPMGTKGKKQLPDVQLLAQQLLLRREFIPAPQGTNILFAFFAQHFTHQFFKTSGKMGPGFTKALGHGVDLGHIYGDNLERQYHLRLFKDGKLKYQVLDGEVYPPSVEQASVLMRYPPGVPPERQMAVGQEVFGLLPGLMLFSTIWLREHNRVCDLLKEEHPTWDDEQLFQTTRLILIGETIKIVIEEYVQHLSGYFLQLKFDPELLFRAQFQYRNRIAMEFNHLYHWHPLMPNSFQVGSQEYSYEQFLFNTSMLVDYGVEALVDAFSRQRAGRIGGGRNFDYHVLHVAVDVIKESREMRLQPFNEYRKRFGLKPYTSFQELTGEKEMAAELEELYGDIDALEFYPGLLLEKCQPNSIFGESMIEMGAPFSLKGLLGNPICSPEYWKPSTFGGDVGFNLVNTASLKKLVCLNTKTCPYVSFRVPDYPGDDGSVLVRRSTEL
Nature of the assay: Inhibition of COX-1 in mouse J774 cells using arachidonic acid as substrate assessed as inhibition of prostaglandin E2 production preincubated for 15 mins followed by substrate addition measured after 30 mins by RIA. Type of assay: cell-based. The essentials:
(§1)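 J774 murine macrophages pretreated 15 min with compound (10 µM; lower concentrations 0.01–1 µM where needed), then incubated 30 min at 37 °C with 15 µM arachidonic acid; supernatant PGE2 measured by RIA. Triplicate wells, mean of three experiments of percent inhibition versus control; IC50 by sigmoidal fit.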

For assay [3], the target named is T2, Prostaglandin G/H synthase 2 (Mus musculus) (UniProt Q05769).
T2 sequence (whole entry): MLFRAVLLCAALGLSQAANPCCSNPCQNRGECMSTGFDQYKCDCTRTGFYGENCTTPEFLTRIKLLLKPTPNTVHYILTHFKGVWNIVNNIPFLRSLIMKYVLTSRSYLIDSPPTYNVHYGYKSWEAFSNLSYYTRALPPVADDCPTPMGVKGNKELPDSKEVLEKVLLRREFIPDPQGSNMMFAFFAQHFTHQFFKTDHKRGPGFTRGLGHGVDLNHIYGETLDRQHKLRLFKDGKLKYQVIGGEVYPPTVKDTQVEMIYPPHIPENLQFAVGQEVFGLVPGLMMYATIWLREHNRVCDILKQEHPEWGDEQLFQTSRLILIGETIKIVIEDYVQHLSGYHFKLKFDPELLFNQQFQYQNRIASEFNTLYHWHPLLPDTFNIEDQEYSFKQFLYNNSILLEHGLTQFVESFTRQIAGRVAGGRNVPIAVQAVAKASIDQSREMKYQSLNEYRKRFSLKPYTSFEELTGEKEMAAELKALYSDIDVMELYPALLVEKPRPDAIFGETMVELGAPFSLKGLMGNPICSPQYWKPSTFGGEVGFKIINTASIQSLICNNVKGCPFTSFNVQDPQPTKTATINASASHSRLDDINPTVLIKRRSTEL
Description: Inhibition of LPS-induced COX-2 in mouse J774 cells using arachidonic acid as substrate assessed as inhibition of prostaglandin E2 production at 10 uM preincubated for 15 mins followed by substrate addition measured after 30 mins by RIA. Type of assay: cell-based.

The target of assay [4] is T3, Prostaglandin G/H synthase 1 (Mus musculus) (UniProt P22437).
T3 sequence (whole entry): T1 sequence (P22437 whole entry)
Nature of the assay: Inhibition of COX-1 in mouse J774 cells using arachidonic acid as substrate assessed as inhibition of prostaglandin E2 production at 10 uM preincubated for 15 mins followed by substrate addition measured after 30 mins by RIA. Type of assay: cell-based. In outline:
as §1

For assay [5], the system named is Mus musculus. Description: Analgesic activity in po dosed Swiss albino mouse assessed as reduction of acetic acid-induced writhing measured every 10 mins after 5 mins of administration. Type of assay: functional, organism-based. The essentials: (§2)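 Male Swiss albino mice (23–25 g), compound given orally in CMC vehicle; writhing induced by 0.6% acetic acid (10 mL/kg) ip. Stretching movements counted for 10 min, starting 5 min after administration; percent reduction versus CMC-treated animals.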

Assay [6] deals with Mus musculus. Nature of the assay: Analgesic activity in Swiss albino mouse assessed as reduction of acetic acid-induced writhing at 40 mg/kg, po measured every 10 mins after 5 mins of administration relative to control. Type of assay: functional. On the set-up: scale not given: the % may be the effect or the level left. In outline: as §2
On the technique in general: An intraperitoneal irritant provokes the stretching counted in writhing tests.

The target of assay [7] is T4, Prostaglandin G/H synthase 2 (Mus musculus, UniProt Q05769).
T4 sequence (Q05769 whole entry): T2 sequence (whole entry)
Description: Inhibition of LPS-induced COX-2 in mouse J774 cells using arachidonic acid as substrate assessed as inhibition of prostaglandin E2 production preincubated for 15 mins followed by substrate addition measured after 30 mins by RIA. Type of assay: cell-based.

For assay [8], the system named is Mus musculus. Nature of the assay: Analgesic activity in Swiss albino mouse assessed as reduction of acetic acid-induced writhing at 10 mg/kg, po measured every 10 mins after 5 mins of administration relative to control. Type of assay: functional. On the set-up: scale not given: the % may be the effect or the level left. The essentials:
as §2

Assay [9] deals with Mus musculus. Description: Analgesic activity in Swiss albino mouse assessed as reduction of acetic acid-induced writhing at 20 mg/kg, po measured every 10 mins after 5 mins of administration relative to control. Type of assay: functional. On the set-up: scale not given: the % may be the effect or the level left. The essentials:
as §2

Structures are written as SMILES.

The IC50 is the concentration that gives 50% inhibition. For orientation: inhibition means the relative decrease from the control value, in per cent.

As to `Cc1c(CC(=O)NCCCO)cc(-c2ccc(S(C)(=O)=O)cc2)n1-c1ccc(F)cc1`, the Ratio IC50 in [1] is greater than 147. Besides, the IC50 in [2] was greater than 10 µM. The inhibition in assay [3] is 100%; in assay [4], 21%.
On to `Cc1c(CC(=O)NC(CO)C(=O)O)cc(-c2ccc(S(C)(=O)=O)cc2)n1-c1ccc(F)cc1` (racemic), for which the Activity result is “Dose-dependent effect” in [5], 60% in assay [6], 27% in assay [8] and 59% in assay [9]. For the same compound, the Ratio IC50 in [1] was greater than 62.5. In addition, the results for the IC50 in assay [7] and in assay [2] were 0.16 µM and greater than 10 µM, respectively. For the same compound, the values for the inhibition in assay [3] and in [4] were 100% and 23%, respectively.
Turning to `Cc1c(CC(=O)NCCO)cc(-c2ccc(S(C)(=O)=O)cc2)n1-c1cccc(F)c1`, the Ratio IC50 in [1] was greater than 34. For the same compound, the IC50 in [2] is greater than 10 µM. The inhibition in [3] came out at 95%; in assay [4] it was 0%.
For `Cc1c(CC(=O)NCCCO)cc(-c2ccc(S(C)(=O)=O)cc2)n1-c1cccc(F)c1`, in [1], the Ratio IC50 was greater than 222. Moreover, the figures for the IC50 in assay [7] and in [2] were 0.045 µM and greater than 10 µM, respectively. Further, the inhibition came to 100% in assay [3] and 17% in assay [4].
With `Cc1c(CC(=O)NC(CCO)C(=O)O)cc(-c2ccc(S(C)(=O)=O)cc2)n1-c1ccc(F)cc1` (racemic), the Ratio IC50 in [1] was greater than 16. The IC50 in [2] was greater than 10 µM. In addition, the inhibition in assay [3] turned out to be 89%; in [4], 19%.
